Assay results gathered from unrelated publications.
Each line is one published result; the experiments were not run side by side.

C[C@@H](O)[C@H](NC(=O)[C@H](CCCNC(=N)N)NC(=O)[C@H](CC(N)=O)NC(=O)[C@H](CC(N)=O)NC(=O)[C@@H](N)CCCNC(=N)N)C(=O)N[C@@H](CO)C(=O)NCC(=O)N[C@@H](Cc1ccccc1)C(=O)N[C@@H](CCCCN)C(=O)N[C@@H](Cc1c[nH]c2ccccc12)C(=O)O
IC50 (THP-1; cell growth or viability, ATP luminescence; 48 h): 1.8 µM

O=c1ccc2cc3ccoc3cc2o1
IC50 (HEp-2; cell growth or viability, WST-1; 48 h): 20.5 µM

C/C1=C/C(=O)O[C@@H]2C[C@@H](CC[C@H](C)/C=C\C=C\CC1)O[C@@](O)([C@@H]1CSC(=O)N1)C2
IC50 (MCF7; cell growth or viability, MTT; 72 h): 0.48 µM

C1COCCN1.COc1ccc(/C=C\c2cc(I)c(OC)c(I)c2)cc1OP(=O)(O)O
GI50 (MCF7; cell growth or viability, SRB; 48 h): 0.066 mg/L

COc1cc2c3c(n(CCCN4CCOCC4)c(=O)c2cc1OC)-c1cc2c(cc1C3=O)OCO2
IC50 (P388; cell growth or viability; 72 h): 0.154 mg/L

C=CC(=O)Nc1cc(Nc2nccc(-c3cn(C)c4ccccc34)n2)c(OC)cc1N(C)CCN(C)C
IC50 (Calu-3; cell growth or viability; 72 h): 0.65 µM

c1ccc([C@@H]2C[C@H]2NC2CCNCC2)cc1
EC50 (TF-1a; cell growth or viability, resazurin; 96 h): 0.00155 µM

Cc1c2ccncc2c(C)c2c1[nH]c1ccccc12
IC50 (THP-1; TNF-α release, inhibitor; 17 h, LPS-stimulated): 1.57 µM

COc1cc2c3c(n(CCCNCCO)c(=O)c2cc1OC)-c1cc2c(cc1C3=O)OCO2
GI50 (MCF7; cell growth or viability, SRB): < 0.01 µM

N.N.[Cl][Pt][Cl]
EC50 (MCF7; cell growth or viability, SRB): 3.6 µM

CC(C)[C@@H]1NC(=O)[C@H](CO)NC(=O)[C@H](CO)NC(=O)[C@H](CO)N(C)C(=O)[C@H](CC(=O)O)NC(=O)[C@H](CO)NC(=O)[C@H](Cc2ccccc2)NC(=O)CSC[C@@H](C(=O)NCC(N)=O)NC(=O)[C@H](CC(N)=O)NC(=O)[C@H](CCCNC(=N)N)NC(=O)[C@H](C)NC(=O)[C@H](Cc2ccc(-c3ccccc3)cc2)NC(=O)[C@H](CC(N)=O)NC(=O)[C@@H]2CCCN2C1=O
EC50 (SJSA-1; cell growth or viability): > 30 µM

CCN1C(=O)SCC1C1(OC)CC2CC(CCC(C)C=CC=CCCC(C)=CC(=O)O2)O1 (stereo not drawn)
IC50 (MCF7; cell growth or viability, MTT; 72 h): 20.6 µM

O=c1ccc2ccc3occc3c2o1
IC50 (HEp-2; cell growth or viability, WST-1; 48 h): 11.5 µM

CC(C)[C@H](N)C(=O)N1CCC[C@H]1B(O)O
IC50 (THP-1; cell growth or viability, ATP luminescence; 48 h): 0.206 µM

COc1c2c(cc3c1OCO3)[C@]13C=C[C@H](OC)C[C@@H]1[N@](C2)C[C@H]3OC(=O)c1ccoc1
IC50 (SAOS-2; cell growth or viability, WST-1): > 10 µM

Cn1cncc1[C@@](N)(c1ccc(Cl)cc1)c1ccc2c(c1)c(-c1cccc(Cl)c1)cc(=O)n2C
IC50 (FaDu; cell growth or viability; 72 h): 2.73 µM

CCCCCCCC(=O)SCC/C=C/[C@@H]1CC(=O)NCc2nc(cs2)C2=N[C@@](C)(CS2)C(=O)N[C@@H](C(C)C)C(=O)O1
IC50 (SW-620; cell growth or viability, resazurin; 48 h): 0.0265 µM

COc1c2c(cc3c1OCO3)[C@]13C=C[C@H](OC)C[C@@H]1[N@](C2)C[C@H]3OC(=O)c1ccco1
IC50 (SAOS-2; cell growth or viability, WST-1): > 10 µM
